Series [1] has as its system B16-F0. The series can be described thus: Induction of microtubule destabilization in mouse B16-F0 cells assessed as short and wrapped structure at 160 nM measured after 6 hrs by DAPI staining based immunofluorescent assay relative to control. It is filed as cell-based.
A further series has as its system HeLa. The experiment in a line: Antiproliferative activity against human HeLa cells assessed as inhibition of cell proliferation measured after 48 hrs by CCK-8 assay. It is filed as functional, cell-based. Put shortly:
(§1)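 RPMI-1640 with 10% FBS, 37 °C, 5% CO2. Cells seeded at 1-3 × 10^4/well and exposed to 0.00098–64 μM (nine 4-fold steps) or 0.1% DMSO vehicle for 48 h. CCK-8 then added for 4 h; absorbance read at 450 nm. IC50 taken from dose–response curves; mean ± SD of three independent experiments.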

Series [2] deals with MCF7. The experiment in a line: Antiproliferative activity against human MCF7 cells assessed as inhibition of cell proliferation measured after 48 hrs by CCK-8 assay. It is filed as functional, cell-based. The conditions noted are these: MCF7, 48 h.
The subject of series [3] is B16-F0. The series can be described thus: Antiproliferative activity against mouse B16-F0 cells assessed as inhibition of cell proliferation measured after 48 hrs by CCK-8 assay. It is filed as functional, cell-based. The conditions noted are these: B16F0, 48 h. Put shortly:
as §1

The subject of a further series is HCT-116. The series can be described thus: Antiproliferative activity against human HCT-116 cells assessed as inhibition of cell proliferation measured after 48 hrs by CCK-8 assay. It is filed as functional, cell-based. The following applies: HCT-116, 48 h. Put shortly: as §1
Another series concerns A549. The experiment in a line: Antiproliferative activity against human A549 cells assessed as inhibition of cell proliferation measured after 48 hrs by CCK-8 assay. Type of series: functional, cell-based. The following applies: A549, 48 h. Put shortly:
as §1

In series [4] the test system is B16-F0. The series can be described thus: Antitumour activity against mouse B16-F0 cells transplanted in C57/BL mouse assessed as decrease in tumour weight at 10 mg/kg, ip measured after 16 days in relative to control. Type of series: functional. The arrangement: scale not given: the % may be the effect or the level left. The following applies: time 16 day.
Series [5] relates to B16-F0. The series can be described thus: Stabilization of microtubules in mouse B16-F0 cells at 40 nM measured after 6 hrs by DAPI staining based Immunofluorescent assay relative to control. Type of series: cell-based. Put shortly:
(§2)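 Fixed in 4% paraformaldehyde, permeabilized with 0.5% Triton X-100 for 15 min, goat serum blocked. Anti-tubulin antibody 2 h at 4 °C, then fluorescent secondary antibody and DAPI nuclear counterstain. Imaged by confocal microscopy.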

Series [6] is described as follows: Toxicity in C57/BL mouse […] with mouse B16-F0 cells assessed as liver histology at 10 to 20 mg/kg, ip measured after 16 days by H and E staining method in relative to control. Type of series: organism-based. The conditions noted are these: in vivo, 384 h, dose 10-20 mg/kg, time 16 day.
The nature of series [7]: Toxicity in C57/BL mouse […] with mouse B16-F0 cells assessed as body weight loss at 10 to 20 mg/kg, ip measured after 16 days in relative to control. It is filed as organism-based. The following applies: in vivo, 384 h, dose 10-20 mg/kg, time 16 day.
Series [8] deals with B16-F0. The series can be described thus: Antitumour activity against mouse B16-F0 cells transplanted in C57/BL mouse assessed as decrease in tumour volume at 10 mg/kg, ip measured after 16 days in relative to control. It is filed as functional. Set-up: scale not given: the % may be the effect or the level left. The following applies: time 16 day.
A short description of series [9]: Inhibition of pig brain tubulin polymerization measured by light scattering based spectrophotometer method. Type of series: tissue-based, Sus scrofa. Summed up:
(§3)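 Porcine brain tubulin purified by three assembly/disassembly cycles and phosphocellulose chromatography. Mixed with graded compound concentrations in PEM (100 mM PIPES, 1 mM EGTA, 1 mM MgCl2) with 1 mM GTP and 5% glycerol. Polymerization followed at 37 °C by light scattering at 340 nm; variants ran at 30 °C, or with 5 min preincubation before GTP addition. IC50 reported.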

Series [10] deals with MCF7. The experiment in a line: Induction of cell cycle arrest in human MCF7 cells assessed as accumulation of cells at G2/M phase measured after 48 hrs by FACS Calibur flow cytometry in relative to control. Type of series: functional, cell-based. Summed up: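 MCF-7 cells plated for 24 h, then exposed to compound (5 or 10 nM; DMSO control) for 48 h. Fixed in 70% ethanol at 4 °C for 12 h, then RNase A and propidium iodide staining for 30 min. DNA content measured by flow cytometry.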

Series [11] is described as follows: Metabolic stability in human liver microsomes assessed as half life in presence of NADPH at 0.5 uM measured after 4 hrs by LC/MS method. Type of series: ADME, Microsome.
Series [12] in a line: Metabolic stability in mouse liver microsomes assessed as half life in presence of NADPH at 0.5 uM measured after 4 hrs by LC/MS method. Type of series: ADME, Microsome.
A short description of series [13]: Binding affinity to pig brain tubulin at 37 degree C without preincubation. Type of series: tissue-based, Sus scrofa. Put shortly:
as §3

The nature of series [14]: Binding affinity to pig brain tubulin at 37 degree C preincubated for 5 mins. It is filed as tissue-based, Sus scrofa. Summed up: as §3
Series [15] is described as follows: Binding affinity to pig brain tubulin at 30 degree C without preincubation. It is filed as tissue-based, Sus scrofa. Summed up:
as §3

Series [16] relates to B16-F0. The series can be described thus: Induction of microtubule destabilization in mouse B16-F0 cells assessed as short and wrapped structure at 40 nM measured after 6 hrs by DAPI staining based immunofluorescent assay relative to control. It is filed as cell-based. Summed up: as §2
Series [17] can be described thus: Toxicity in C57/BL mouse […] with mouse B16-F0 cells assessed as kidney histology at 10 to 20 mg/kg, ip measured after 16 days by H and E staining method in relative to control. Type of series: organism-based. The following applies: in vivo, 384 h, dose 10-20 mg/kg, time 16 day.
In series [18] the test system is B16-F0. The series can be described thus: Antitumour activity against mouse B16-F0 cells transplanted in C57/BL mouse assessed as decrease in tumour weight at 20 mg/kg, ip measured after 16 days in relative to control. The following applies: time 16 day. Type of series: functional. Set-up: scale not given: the % may be the effect or the level left.
For series [19], the system named is MCF7. The experiment in a line: Inhibition of cell migration in human MCF7 cells measured after 24 hrs by phase contrast microscopy based wound healing assay relative to control. Type of series: functional. The conditions noted are these: dose 10-40 nM. Summed up: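 Confluent MCF-7 monolayers, grown 24 h, scratched with a pipette tip and washed with PBS. Medium with 0, 10, 20 or 40 nM compound added. Wounds photographed by phase contrast at 0 and 24 h; migration distance measured manually.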

Series [20] deals with B16-F0. The experiment in a line: Inhibition of tubulin polymerization in mouse B16-F0 cells at 160 nM measured after 6 hrs by DAPI staining based immunofluorescent assay relative to control. It is filed as cell-based. The conditions noted are these: dose 40.0 nM, in the assay text read “at 40 nM” for “at 160 nM”. Summed up:
as §2

Series [21] has as its system B16-F0. The series can be described thus: Inhibition of tubulin polymerization in mouse B16-F0 cells at 40 nM measured after 6 hrs by DAPI staining based immunofluorescent assay relative to control. Type of series: cell-based. Put shortly: as §2
The subject of series [22] is B16-F0. The series can be described thus: Antitumour activity against mouse B16-F0 cells transplanted in C57/BL mouse assessed as decrease in tumour volume at 20 mg/kg, ip measured after 16 days in relative to control. Type of series: functional. Set-up: scale not given: the % may be the effect or the level left. The following applies: time 16 day.

This is an account of results in ChEMBL document CHEMBL4706506 (Eur J Med Chem, 2020).

Each structure is given as a SMILES string. The source made the active and inactive calls. The calls are words filed in the database; no cut-off is given here.

Regarding `COc1cc2c(c(OC)c1OC)-c1ccc(OC)c(=O)cc1[C@@H](NC(C)=O)CC2` [COLCHICINE], in the series with B16-F0 [1], the result was Active. The IC50 in the series on HeLa was determined as 81 nM; in the series with MCF7 [2], 18 nM; in the series on B16-F0 [3], 87 nM; in the series on HCT-116, 42 nM; in the series with A549, 107 nM.

For `CC(=O)O[C@H]1C(=O)[C@@]2(C)[C@H]([C@H](OC(=O)c3ccccc3)[C@]3(O)C[C@H](OC(=O)[C@H](O)[C@@H](NC(=O)c4ccccc4)c4ccccc4)C(C)=C1C3(C)C)[C@]1(OC(C)=O)CO[C@@H]1C[C@@H]2O` [PACLITAXEL], the Activity is 60.4% in the series on B16-F0 [4], “Non-Toxic” in series [6], “Non-Toxic” in [7] and 63.8% with B16-F0 [8]. For the same molecule, the figures for the IC50 in the series with HeLa and with B16-F0 [3] were 41 nM and 21 nM, respectively. Also, in the series on B16-F0 [5], the result was Active.

For `COc1cc(-c2ccnc3cc(-c4ccc5c(ccn5C)c4)nn23)cc(OC)c1OC`, the IC50 in series [9] came to 6700 nM; with HeLa, 19 nM; in series [13], 6700 nM; in the series on MCF7 [2], 3 nM; with B16-F0 [3], 48 nM; in series [14], 5700 nM. Also, the values for the IC50 (with HCT-116; in the series on A549; in series [15]) were 39 nM, 15 nM and 6400 nM, respectively. Besides, in the series with MCF7 [10], the result was Active. Moreover, the half-life at 0.5 µM in series [11] stood at 0.333 h; in [12], 0.117 h.

In the case of `COc1cc(-c2ccnc3cc(-c4ccc(C)cc4)nn23)cc(OC)c1OC`, the IC50 was determined as 2100 nM in [9]; 21 nM with HeLa; 2100 nM in series [13]; 47 nM in the series on MCF7 [2]; 21 nM in the series on B16-F0 [3]; 1600 nM in series [14]. Besides, the IC50 in the series on HCT-116 was found to be 48 nM; in the series with A549 it was 3 nM; in [15] it was 2100 nM. In addition, the Activity with B16-F0 [4] is on record as 38.6%; in series [17] it was “Non-Toxic”; in the series on B16-F0 [18] it was 74.5%; in series [6] it was “Non-Toxic”; in series [7], “Non-Toxic”; in the series with B16-F0 [8], 40.1%. For the same molecule, in the series on B16-F0 [22], the Activity amounted to 77.4%. For the same molecule, the result with B16-F0 [16] and in the series with MCF7 [10] was Active. Besides, the half-life at 0.5 µM in [11] amounted to 2.08 h; in series [12] it was 2 h. The inhibition result with MCF7 [19], with B16-F0 [20] and with B16-F0 [21] was “Active” each time.
